In ChEMBL document CHEMBL3588829, “Dehydro-β-proline Containing α4β1 Integrin Antagonists: Stereochemical Recognition in Ligand-Receptor Interplay” (ACS Med Chem Lett, 2015):

What was measured:
[1] = biological target: T1, Integrin alpha-4/beta-1 (Homo sapiens, UniProt P05556+P13612); assay: Inhibition of human alpha4beta1 integrin expressed in human Jurkat cells assessed as inhibition of cell adhesion to VCAM-1; format: cell-based
Summary of the method: (§1)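 Cell adhesion inhibition assay, run on Jurkat with VCAM-1, RPMI8866, K562 or SK-MEL-24 cells. Each experiment was run in quadruplicate and repeated at least three times.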

[2] = biological target: Integrin alpha-5/beta-1 (Homo sapiens, UniProt P05556+P08648); assay: Inhibition of human alpha5beta1 integrin expressed in human K-562 cells assessed as inhibition of cell adhesion to fibronectin; format: cell-based, K562; summary of the method: as §1
Sequence of Integrin alpha-5/beta-1 (P05556 21-798 limits assumed): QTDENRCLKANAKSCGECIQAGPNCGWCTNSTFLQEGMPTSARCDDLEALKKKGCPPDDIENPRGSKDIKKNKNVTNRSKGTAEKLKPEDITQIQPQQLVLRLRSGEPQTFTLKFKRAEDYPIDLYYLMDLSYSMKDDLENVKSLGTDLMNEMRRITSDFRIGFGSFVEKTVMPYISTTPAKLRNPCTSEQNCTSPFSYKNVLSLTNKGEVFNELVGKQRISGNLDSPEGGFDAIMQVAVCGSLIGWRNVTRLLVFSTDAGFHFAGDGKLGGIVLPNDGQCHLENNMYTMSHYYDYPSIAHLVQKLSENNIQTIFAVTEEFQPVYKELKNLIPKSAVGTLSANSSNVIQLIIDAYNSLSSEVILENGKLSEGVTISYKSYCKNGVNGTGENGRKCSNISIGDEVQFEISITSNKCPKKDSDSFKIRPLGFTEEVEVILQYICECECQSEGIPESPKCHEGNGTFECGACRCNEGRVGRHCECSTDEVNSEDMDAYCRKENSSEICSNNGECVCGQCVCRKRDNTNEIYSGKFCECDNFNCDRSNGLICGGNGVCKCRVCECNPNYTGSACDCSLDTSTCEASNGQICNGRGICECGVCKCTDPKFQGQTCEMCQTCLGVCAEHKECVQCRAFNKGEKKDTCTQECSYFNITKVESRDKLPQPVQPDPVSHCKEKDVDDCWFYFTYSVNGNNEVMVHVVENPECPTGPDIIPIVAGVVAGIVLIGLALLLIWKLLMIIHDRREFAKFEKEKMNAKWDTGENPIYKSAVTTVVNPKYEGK
Sequence of Integrin alpha-5/beta-1 (P08648 42-894 limits assumed): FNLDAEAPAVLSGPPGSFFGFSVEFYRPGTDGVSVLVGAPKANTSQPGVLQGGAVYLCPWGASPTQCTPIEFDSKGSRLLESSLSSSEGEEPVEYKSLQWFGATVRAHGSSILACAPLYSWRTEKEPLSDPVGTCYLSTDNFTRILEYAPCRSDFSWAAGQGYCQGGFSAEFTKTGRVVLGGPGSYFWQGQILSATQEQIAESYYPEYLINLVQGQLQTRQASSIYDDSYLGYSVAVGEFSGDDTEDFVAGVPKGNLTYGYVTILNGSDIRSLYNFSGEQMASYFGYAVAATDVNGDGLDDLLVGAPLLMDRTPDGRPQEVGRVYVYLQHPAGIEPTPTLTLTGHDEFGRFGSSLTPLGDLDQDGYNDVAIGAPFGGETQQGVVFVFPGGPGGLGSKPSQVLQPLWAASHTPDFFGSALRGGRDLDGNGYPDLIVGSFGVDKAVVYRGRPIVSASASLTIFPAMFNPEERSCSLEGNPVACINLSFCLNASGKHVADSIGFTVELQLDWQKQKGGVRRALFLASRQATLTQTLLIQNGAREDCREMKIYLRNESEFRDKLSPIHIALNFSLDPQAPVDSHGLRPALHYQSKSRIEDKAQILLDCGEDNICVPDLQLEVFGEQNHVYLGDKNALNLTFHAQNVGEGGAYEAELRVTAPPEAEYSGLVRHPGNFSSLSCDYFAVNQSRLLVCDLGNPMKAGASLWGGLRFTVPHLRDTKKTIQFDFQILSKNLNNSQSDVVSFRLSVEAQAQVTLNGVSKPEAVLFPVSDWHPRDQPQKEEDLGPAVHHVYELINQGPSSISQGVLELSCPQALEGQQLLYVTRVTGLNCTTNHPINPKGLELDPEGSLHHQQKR
Sequence of Integrin alpha-5/beta-1 (P08648 895-1049 limits assumed): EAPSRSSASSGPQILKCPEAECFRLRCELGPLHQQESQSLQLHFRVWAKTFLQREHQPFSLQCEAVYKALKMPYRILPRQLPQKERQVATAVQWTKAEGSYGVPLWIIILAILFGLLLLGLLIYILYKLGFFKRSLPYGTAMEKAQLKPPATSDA

[3] = Inhibition of human […] integrin expressed in human Jurkat cells assessed as inhibition of cell adhesion to ICAM1; format: cell-based
[4] = biological target: T2, Integrin alpha-4/beta-7 (Homo sapiens, UniProt P13612+P26010); assay: Inhibition of human alpha4beta7 integrin expressed in human RPMI8866 cells assessed as inhibition of cell adhesion to MadCam1; format: cell-based; summary of the method: as §1
T2 sequence (P13612 whole entry): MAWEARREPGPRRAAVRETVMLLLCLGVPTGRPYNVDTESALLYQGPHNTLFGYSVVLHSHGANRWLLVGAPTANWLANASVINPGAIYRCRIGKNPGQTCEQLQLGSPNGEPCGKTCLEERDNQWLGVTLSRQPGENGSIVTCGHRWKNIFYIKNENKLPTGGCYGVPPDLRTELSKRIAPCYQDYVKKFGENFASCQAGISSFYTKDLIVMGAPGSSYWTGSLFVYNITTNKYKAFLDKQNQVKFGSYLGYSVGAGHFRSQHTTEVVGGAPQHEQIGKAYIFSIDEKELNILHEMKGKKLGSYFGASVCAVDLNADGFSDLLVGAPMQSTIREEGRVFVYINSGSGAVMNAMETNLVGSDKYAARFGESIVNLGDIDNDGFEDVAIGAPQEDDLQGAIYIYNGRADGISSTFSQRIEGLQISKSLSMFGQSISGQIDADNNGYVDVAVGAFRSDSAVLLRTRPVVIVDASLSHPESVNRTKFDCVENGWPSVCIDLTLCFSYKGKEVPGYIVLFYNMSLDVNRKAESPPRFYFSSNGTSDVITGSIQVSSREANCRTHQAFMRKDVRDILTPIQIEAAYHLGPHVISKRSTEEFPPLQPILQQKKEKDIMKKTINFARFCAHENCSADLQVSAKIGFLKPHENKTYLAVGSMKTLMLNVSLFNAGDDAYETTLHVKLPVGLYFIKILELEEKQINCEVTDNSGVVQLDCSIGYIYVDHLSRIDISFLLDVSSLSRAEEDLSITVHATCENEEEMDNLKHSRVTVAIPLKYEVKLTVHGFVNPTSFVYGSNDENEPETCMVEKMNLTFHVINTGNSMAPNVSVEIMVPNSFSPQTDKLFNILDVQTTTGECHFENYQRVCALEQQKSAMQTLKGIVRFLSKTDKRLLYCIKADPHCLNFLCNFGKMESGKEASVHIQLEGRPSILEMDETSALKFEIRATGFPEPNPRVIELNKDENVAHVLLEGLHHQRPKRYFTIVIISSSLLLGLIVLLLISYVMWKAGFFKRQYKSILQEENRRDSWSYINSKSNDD
T2 sequence (P26010 whole entry): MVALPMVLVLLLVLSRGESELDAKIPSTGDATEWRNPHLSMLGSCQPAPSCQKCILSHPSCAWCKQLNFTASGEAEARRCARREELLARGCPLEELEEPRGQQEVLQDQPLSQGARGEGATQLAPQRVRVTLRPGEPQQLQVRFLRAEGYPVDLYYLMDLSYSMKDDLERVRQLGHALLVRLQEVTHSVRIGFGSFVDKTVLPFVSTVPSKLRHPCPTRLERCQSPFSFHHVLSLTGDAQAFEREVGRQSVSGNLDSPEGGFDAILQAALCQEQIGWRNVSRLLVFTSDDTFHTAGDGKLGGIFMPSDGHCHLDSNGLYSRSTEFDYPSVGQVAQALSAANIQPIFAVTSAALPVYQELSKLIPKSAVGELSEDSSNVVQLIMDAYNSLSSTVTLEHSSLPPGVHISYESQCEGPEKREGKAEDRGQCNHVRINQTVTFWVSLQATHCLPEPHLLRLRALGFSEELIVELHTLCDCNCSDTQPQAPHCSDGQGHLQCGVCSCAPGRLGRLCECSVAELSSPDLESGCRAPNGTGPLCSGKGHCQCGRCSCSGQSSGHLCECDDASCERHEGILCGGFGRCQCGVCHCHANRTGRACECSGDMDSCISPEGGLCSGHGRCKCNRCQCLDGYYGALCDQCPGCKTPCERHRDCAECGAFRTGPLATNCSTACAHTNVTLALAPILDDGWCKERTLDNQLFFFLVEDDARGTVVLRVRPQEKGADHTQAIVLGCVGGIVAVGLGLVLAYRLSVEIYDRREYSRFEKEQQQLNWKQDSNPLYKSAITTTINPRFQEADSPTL

[5] = biological target: T1, Integrin alpha-4/beta-1; assay: Antagonist activity at human alpha4beta1integrin in human Jurkat cells assessed as reduction of VCAM-1-induced ERK1/2 phosphorylation after 60 mins by Western blot analysis; format: cell-based
Summary of the method: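 Jurkat cells were serum-starved for 16 h in RPMI-1640 with 1% FBS, then preincubated with compound in suspension for 60 min. They were then kept in suspension or plated on VCAM-1-coated wells, with poly-L-lysine as the nonspecific substrate. After 60 min the cells were lysed and Western blotted for pERK1/2 and total ERK1/2. Densitometry normalized pERK1/2 to tERK1/2 (mean ± SEM, n = 6). IC50 came from a separate concentration series.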

[6] = biological target: Integrin alpha-V/beta-3 (Homo sapiens, UniProt P05106+P06756); assay: Inhibition of human alphaVbeta3 integrin expressed in human SK-MEL-24 cells assessed as inhibition of cell adhesion to fibronectin
Sequence of Integrin alpha-V/beta-3 (P05106 27-788 limits assumed): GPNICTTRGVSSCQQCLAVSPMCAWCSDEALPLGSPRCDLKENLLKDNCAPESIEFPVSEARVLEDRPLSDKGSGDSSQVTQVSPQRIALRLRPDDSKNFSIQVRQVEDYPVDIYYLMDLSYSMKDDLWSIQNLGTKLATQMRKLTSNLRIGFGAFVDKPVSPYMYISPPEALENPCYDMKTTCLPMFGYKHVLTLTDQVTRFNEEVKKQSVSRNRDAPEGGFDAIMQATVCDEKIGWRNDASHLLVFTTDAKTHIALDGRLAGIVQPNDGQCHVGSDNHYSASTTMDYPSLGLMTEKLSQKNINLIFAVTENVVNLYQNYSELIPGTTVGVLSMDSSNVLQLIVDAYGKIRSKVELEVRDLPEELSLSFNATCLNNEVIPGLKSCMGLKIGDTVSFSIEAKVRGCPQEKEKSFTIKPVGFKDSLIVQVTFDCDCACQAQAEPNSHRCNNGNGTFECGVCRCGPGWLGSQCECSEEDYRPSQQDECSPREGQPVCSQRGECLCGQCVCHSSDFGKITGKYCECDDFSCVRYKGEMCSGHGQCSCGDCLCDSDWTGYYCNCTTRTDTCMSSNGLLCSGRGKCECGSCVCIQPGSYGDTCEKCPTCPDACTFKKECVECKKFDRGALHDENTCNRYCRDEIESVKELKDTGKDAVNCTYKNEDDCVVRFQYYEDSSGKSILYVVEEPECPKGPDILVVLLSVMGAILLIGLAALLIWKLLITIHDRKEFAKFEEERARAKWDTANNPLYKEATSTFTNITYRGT
Sequence of Integrin alpha-V/beta-3 (P06756 31-889 limits assumed): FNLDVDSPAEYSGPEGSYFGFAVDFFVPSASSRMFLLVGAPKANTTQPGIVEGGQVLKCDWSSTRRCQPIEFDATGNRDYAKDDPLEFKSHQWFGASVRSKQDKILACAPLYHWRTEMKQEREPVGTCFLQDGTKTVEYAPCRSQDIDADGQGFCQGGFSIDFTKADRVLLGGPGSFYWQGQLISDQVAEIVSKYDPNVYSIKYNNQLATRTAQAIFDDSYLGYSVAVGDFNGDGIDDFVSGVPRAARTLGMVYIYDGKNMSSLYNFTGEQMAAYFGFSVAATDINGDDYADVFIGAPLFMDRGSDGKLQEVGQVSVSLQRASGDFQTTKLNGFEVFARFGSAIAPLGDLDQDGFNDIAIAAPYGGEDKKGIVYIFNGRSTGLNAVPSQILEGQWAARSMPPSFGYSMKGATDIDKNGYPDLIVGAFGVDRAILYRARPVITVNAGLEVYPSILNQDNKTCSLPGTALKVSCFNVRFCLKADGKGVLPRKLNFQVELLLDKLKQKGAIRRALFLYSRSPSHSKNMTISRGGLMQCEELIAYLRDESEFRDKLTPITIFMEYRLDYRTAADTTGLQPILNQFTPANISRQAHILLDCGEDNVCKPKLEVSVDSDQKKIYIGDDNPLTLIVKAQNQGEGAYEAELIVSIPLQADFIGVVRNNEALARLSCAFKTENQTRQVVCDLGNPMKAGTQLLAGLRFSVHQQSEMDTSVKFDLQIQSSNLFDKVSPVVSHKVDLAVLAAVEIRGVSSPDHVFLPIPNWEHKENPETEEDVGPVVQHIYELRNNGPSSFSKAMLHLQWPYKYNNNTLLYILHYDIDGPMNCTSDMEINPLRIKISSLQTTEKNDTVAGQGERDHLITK
Sequence of Integrin alpha-V/beta-3 (P06756 891-1048 limits assumed): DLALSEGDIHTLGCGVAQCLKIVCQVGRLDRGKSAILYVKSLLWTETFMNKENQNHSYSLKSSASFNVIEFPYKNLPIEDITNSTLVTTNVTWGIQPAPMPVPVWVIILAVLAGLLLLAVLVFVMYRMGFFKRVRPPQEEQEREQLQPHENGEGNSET

T1 sequence (P05556 whole entry, one chain of several): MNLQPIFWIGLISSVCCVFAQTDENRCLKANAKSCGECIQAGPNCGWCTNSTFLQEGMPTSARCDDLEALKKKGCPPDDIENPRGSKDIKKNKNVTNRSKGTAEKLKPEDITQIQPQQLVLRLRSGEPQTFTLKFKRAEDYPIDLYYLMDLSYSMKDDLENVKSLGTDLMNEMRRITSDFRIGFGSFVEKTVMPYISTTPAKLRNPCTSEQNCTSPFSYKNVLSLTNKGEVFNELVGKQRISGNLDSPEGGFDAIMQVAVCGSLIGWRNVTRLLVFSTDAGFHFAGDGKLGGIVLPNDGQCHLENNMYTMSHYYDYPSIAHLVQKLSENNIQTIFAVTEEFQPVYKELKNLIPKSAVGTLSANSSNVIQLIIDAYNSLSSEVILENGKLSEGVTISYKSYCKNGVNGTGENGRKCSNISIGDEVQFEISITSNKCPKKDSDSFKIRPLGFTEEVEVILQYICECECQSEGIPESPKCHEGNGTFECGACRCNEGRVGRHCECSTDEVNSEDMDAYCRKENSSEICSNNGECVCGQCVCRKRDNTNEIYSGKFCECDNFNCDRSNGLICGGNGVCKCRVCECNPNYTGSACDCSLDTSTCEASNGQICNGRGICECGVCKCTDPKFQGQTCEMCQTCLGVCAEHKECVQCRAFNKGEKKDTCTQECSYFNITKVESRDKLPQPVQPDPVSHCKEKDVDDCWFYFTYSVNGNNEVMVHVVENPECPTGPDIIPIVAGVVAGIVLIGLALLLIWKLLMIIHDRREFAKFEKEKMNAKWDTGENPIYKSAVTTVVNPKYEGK

SMILES	IC50 [1] [µM]	IC50 [2] [µM]	IC50 [3] [µM]	IC50 [4] [µM]	IC50 [5] [µM]	IC50 [6] [µM]
Cc1ccccc1NC(=O)N1CC=C(C(=O)NCc2ccc(NC(=O)CC(=O)O)cc2)[C@@H]1C(C)C	0.11					
Cc1ccccc1NC(=O)N1CC=C(C(=O)NCc2ccc(NC(=O)CC(=O)O)cc2)[C@H]1C(C)C	0.25					
Cc1ccccc1NC(=O)Nc1ccc(CNC(=O)C2=CCN(C(=O)CC(=O)O)[C@H]2C(C)C)cc1	> 1					
Cc1ccccc1NC(=O)Nc1ccc(CNC(=O)C2=CCN(C(=O)CC(=O)O)[C@@H]2C(C)C)cc1	0.01	> 1	> 1	0.27	0.01	> 1

Results, then the compound that gave them:

IC50 [1] [µM]	IC50 [2] [µM]	IC50 [3] [µM]	IC50 [4] [µM]	IC50 [5] [µM]	IC50 [6] [µM]	SMILES
> 1						Cc1ccccc1NC(=O)Nc1ccc(CNC(=O)C2=CCN(C(=O)CC(=O)O)[C@H]2C2CCCCC2)cc1
0.062	> 1	> 1	0.343	0.131	> 1	Cc1ccccc1NC(=O)Nc1ccc(CNC(=O)C2=CCN(C(=O)CC(=O)O)[C@@H]2C2CCCCC2)cc1
